Experiments:
NADPH oxidase 1 = target: T1, NADPH oxidase 1 (Homo sapiens, UniProt Q9Y5S8); test: Antagonist activity at human NOX1 expressed in CHO cell membrane coexpressing tetracylin repressor assessed as inhibition of ROS production after 20 mins by cell-free amplex red assay; assay type: functional
T1 sequence (Q9Y5S8 whole entry): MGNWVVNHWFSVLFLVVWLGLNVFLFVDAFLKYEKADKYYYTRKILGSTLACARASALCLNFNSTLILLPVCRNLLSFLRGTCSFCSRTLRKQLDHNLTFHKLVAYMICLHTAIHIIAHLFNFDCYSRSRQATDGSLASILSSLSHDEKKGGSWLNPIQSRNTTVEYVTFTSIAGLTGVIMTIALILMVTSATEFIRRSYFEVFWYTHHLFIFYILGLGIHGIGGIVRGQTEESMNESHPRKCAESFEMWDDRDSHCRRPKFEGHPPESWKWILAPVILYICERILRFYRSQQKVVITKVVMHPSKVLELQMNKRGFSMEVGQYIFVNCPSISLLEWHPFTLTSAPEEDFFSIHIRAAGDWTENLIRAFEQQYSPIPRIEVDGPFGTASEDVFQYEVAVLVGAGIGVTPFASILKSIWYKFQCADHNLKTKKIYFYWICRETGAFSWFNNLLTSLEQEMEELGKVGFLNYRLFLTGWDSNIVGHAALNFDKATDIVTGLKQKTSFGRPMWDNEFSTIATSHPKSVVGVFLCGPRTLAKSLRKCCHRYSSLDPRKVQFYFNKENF
Summary of the method: (§1)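 Membranes from tetracycline-induced (24 h) Nox-expressing cells or human PMN (Nox2), sucrose-gradient purified; or xanthine oxidase. Incubated in PBS with Amplex Red, HRP and cofactors; NADPH (Nox) or xanthine starts ROS. Compound 1 nM–100 µM, 20 min at 37 °C, plate-reader. Background without membranes or agonist. Ki by Cheng-Prusoff; mean of ≥3 experiments in triplicate.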

NADPH oxidase 5 = target: T2, NADPH oxidase 5 (Homo sapiens, UniProt Q96PH1); test: Antagonist activity at human NOX5 assessed as inhibition of ROS production after 20 mins by cell-free amplex red assay; assay type: functional; summary of the method: as §1
T2 sequence (Q96PH1 whole entry): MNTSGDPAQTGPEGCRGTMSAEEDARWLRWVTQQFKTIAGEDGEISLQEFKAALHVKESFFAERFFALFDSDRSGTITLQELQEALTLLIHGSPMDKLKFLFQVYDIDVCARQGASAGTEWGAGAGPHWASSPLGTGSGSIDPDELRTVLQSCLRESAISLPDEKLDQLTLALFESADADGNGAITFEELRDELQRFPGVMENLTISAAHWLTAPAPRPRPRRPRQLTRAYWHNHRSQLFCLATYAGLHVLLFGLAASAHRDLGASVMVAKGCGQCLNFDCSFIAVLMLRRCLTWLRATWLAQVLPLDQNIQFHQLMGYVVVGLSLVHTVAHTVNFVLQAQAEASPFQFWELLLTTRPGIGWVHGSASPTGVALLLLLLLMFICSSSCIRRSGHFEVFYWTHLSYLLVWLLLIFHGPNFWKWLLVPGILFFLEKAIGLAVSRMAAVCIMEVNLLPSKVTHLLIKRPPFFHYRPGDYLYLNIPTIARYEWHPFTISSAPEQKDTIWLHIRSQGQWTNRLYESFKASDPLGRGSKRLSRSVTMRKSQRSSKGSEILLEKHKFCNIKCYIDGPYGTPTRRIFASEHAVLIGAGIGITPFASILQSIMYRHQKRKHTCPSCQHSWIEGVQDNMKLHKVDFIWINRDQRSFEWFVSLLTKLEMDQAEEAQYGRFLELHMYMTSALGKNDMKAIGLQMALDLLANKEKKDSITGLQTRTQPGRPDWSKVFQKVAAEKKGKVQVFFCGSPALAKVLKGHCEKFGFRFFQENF

NADPH oxidase 4 = target: T3, NADPH oxidase 4 (Homo sapiens, UniProt Q9NPH5); test: Antagonist activity at human NOX4 expressed in CHO cell membrane coexpressing tetracylin repressor assessed as inhibition of ROS production after 20 mins by cell-free amplex red assay; assay type: functional; conditions: in the assay text read “HEK293 cell membrane” for “CHO cell membrane”; summary of the method: as §1
T3 sequence (Q9NPH5 whole entry): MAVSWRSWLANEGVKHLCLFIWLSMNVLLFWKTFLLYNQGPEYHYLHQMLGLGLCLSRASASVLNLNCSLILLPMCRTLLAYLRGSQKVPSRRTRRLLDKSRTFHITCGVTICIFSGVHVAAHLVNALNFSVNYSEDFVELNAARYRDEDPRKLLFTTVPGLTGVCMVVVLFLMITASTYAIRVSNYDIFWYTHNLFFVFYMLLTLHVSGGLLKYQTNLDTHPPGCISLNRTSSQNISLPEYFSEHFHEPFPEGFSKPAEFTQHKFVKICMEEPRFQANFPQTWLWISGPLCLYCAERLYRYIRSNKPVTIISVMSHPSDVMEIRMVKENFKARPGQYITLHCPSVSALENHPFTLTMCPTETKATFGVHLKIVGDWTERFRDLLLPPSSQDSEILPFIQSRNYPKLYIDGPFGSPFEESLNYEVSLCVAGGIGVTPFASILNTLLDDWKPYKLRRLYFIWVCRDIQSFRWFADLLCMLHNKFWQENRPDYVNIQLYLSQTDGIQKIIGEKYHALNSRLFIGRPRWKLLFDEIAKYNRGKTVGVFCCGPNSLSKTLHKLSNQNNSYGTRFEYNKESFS

NADPH oxidase 2 = target: T4, NADPH oxidase 2 (Homo sapiens, UniProt P04839); test: Antagonist activity at human NOX2 in human polymorphonuclear cell membrane assessed as inhibition of ROS production after 20 mins by cell-free amplex red assay; assay type: functional; summary of the method: as §1
T4 sequence (P04839 whole entry): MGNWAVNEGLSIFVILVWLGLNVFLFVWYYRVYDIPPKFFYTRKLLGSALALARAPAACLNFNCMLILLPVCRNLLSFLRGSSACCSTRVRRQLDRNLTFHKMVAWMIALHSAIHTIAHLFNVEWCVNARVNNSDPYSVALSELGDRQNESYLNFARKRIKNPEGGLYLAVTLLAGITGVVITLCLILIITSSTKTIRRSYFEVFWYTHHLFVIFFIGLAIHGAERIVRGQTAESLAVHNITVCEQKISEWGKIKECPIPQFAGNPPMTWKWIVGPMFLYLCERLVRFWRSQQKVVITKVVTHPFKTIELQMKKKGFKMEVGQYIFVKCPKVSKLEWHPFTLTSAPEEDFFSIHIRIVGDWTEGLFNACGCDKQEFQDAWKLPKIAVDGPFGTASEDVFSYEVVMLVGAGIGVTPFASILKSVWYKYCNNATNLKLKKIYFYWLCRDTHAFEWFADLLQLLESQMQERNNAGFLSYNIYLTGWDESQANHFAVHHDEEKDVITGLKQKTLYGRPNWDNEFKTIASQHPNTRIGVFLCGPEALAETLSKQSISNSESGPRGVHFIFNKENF

[1] = Lipophilicity, log D of the compound at pH 7.4; assay type: physicochemical; conditions: buffer
[2] = Clearance in human liver microsomes assessed per mg of protein at 0.5 uM; assay type: ADME, Microsome; conditions: read-out: CLH
Summary of the method: (§2)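 Pooled rat (male Sprague Dawley) or human (mixed-sex) liver microsomes at 0.5 mg/mL final, 0.1 M phosphate pH 7.4, compound 0.5 µM final, 0.25% DMSO, 37 °C; 1 mM NADPH starts reaction. Sampled 0–45 min, methanol quench with internal standard, LC/MS-MS; intrinsic clearance from compound loss.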

[3] = Fraction unbound in rat plasma containing 50% plasma protein; assay type: ADME, cell-free
Summary of the method: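 Rat plasma protein binding in 50% plasma; fraction unbound reported.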

[4] = Efflux ratio of apparent permeability across human Caco2 cells at 10 uM after 2 hrs; assay type: ADME, cell-based; conditions: Caco-2
Summary of the method: (§3)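 Caco-2 monolayers grown 20 days, TEER >800 ohm·cm². Compound 10 µM final in HBSS pH 6.5 (1% DMSO), dosed apical (A→B) or basolateral (B→A), 2 h at 37 °C; both compartments sampled, LC–MS/MS cassette analysis with 5-point calibration.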

[5] = Apparent permeability across human Caco2 cells at 10 uM after 2 hrs; assay type: ADME, cell-based; conditions: Caco-2; summary of the method: as §3
[6] = Clearance in Sprague-Dawley rat liver microsomes assessed per mg of protein at 0.5 uM; assay type: ADME, Microsome; conditions: read-out: CLH; summary of the method: as §2
Homo sapiens = species: Homo sapiens; test: Selectivity ratio of Ki for human NOX2 to Ki for human NOX4
Summary of the method: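 Ratio of Ki values from the Amplex Red membrane ROS assay (PMN membranes for Nox2, Nox4-overexpressing membranes), NADPH-triggered, 1 nM–100 µM, 20 min at 37 °C; Ki via Cheng-Prusoff.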

SMILES | Ki (NADPH oxidase 1) | Ki (NADPH oxidase 5) | Ki (NADPH oxidase 4) | Ki (NADPH oxidase 2) | logD [1] | microsomal CLint at 0.5 µM [2] | fraction unbound [3] | efflux ratio at 2 h, 10 µM [4] | Papp at 2 h, 10 µM [5] | microsomal CLint at 0.5 µM [6] | Ratio Ki (Homo sapiens)
O=c1c2c3n(c(=O)cc2[nH]n1-c1ccccc1Cl)CCCN(Cc1ccoc1)C3 | 200 nM | 955 nM | 111 nM | 1020 nM | – | – | – | – | – | – | –
CC(C)(C)OC(=O)N1CCCn2c(c3c(=O)n(-c4ccccc4Cl)[nH]c3cc2=O)C1 | 148 nM | 590 nM | 103 nM | 1280 nM | – | – | – | – | – | – | –
Cl.O=c1c2c3n(c(=O)cc2[nH]n1-c1ccccc1Cl)CCCN(Cc1cccnc1)C3 | 208 nM | 1150 nM | 94 nM | 1370 nM | 0.92 | 21 µL/min/mg | 0.029 | 18.7 | 1 ×10⁻⁶ cm/s | 31.1 µL/min/mg | –
COc1cccc(CN2CCCn3c(c4c(=O)n(-c5ccccc5OC)[nH]c4cc3=O)C2)c1 | 212 nM | 690 nM | 131 nM | 820 nM | – | – | – | – | – | – | –
COc1ccc(CN2CCCn3c(c4c(=O)n(-c5ccccc5Cl)[nH]c4cc3=O)C2)cc1 | 184 nM | 690 nM | 116 nM | 780 nM | – | – | – | – | – | – | –
O=c1c2c3n(c(=O)cc2[nH]n1-c1ccccc1Cl)CCN(Cc1ccccc1)C3 | 398 nM | 1420 nM | 142 nM | 2020 nM | – | – | – | – | – | – | –
O=c1c2c3n(c(=O)cc2[nH]n1-c1ccccc1Cl)CCCN(Cc1cccc(Cl)c1)C3 | 104 nM | 475 nM | 101 nM | 1150 nM | 2.76 | 81.4 µL/min/mg | – | – | – | 153 µL/min/mg | –
O=c1c2c3n(c(=O)cc2[nH]n1-c1ccccc1Cl)CCCN(Cc1ccccc1Cl)C3 | 87 nM | 615 nM | 76 nM | 1160 nM | 2.76 | 87.1 µL/min/mg | – | – | – | 164 µL/min/mg | –

The remaining compounds from weak to strong by Ki (NADPH oxidase 1), led by results:

Ki (NADPH oxidase 1) | Ki (NADPH oxidase 5) | Ki (NADPH oxidase 4) | Ki (NADPH oxidase 2) | logD [1] | microsomal CLint at 0.5 µM [2] | fraction unbound [3] | efflux ratio at 2 h, 10 µM [4] | Papp at 2 h, 10 µM [5] | microsomal CLint at 0.5 µM [6] | Ratio Ki (Homo sapiens) | SMILES
218 nM | 670 nM | 144 nM | 645 nM | – | – | – | – | – | – | – | COc1ccccc1-n1[nH]c2cc(=O)n3c(c2c1=O)CN(Cc1ccccc1)CCC3
217 nM | 610 nM | 93 nM | 510 nM | 0.33 | 15.7 µL/min/mg | 0.069 | 16.8 | 1.4 ×10⁻⁶ cm/s | 32.1 µL/min/mg | – | COc1ccccc1-n1[nH]c2cc(=O)n3c(c2c1=O)CN(Cc1ccccn1)CCC3.Cl
173 nM | 490 nM | 156 nM | 433 nM | – | – | – | – | – | – | – | O=c1c2c3n(c(=O)cc2[nH]n1-c1ccccc1Cl)CCOC3
133 nM | 740 nM | 111 nM | 1760 nM | – | – | – | – | – | – | – | COc1ccccc1CN1CCCn2c(c3c(=O)n(-c4ccccc4Cl)[nH]c3cc2=O)C1
119 nM | 360 nM | 87 nM | 365 nM | – | – | – | – | – | – | 4.2 | O=c1c2c3n(c(=O)cc2[nH]n1-c1ccccc1Cl)CCCNC3
113 nM | 730 nM | 112 nM | 1200 nM | 1.99 | 35 µL/min/mg | 0.901 | 1.91 | 22.3 ×10⁻⁶ cm/s | 60.1 µL/min/mg | – | COc1cccc(CN2CCCn3c(c4c(=O)n(-c5ccccc5Cl)[nH]c4cc3=O)C2)c1.Cl
95 nM | 585 nM | 103 nM | 1260 nM | 2.76 | 77.3 µL/min/mg | – | – | – | 152 µL/min/mg | – | O=c1c2c3n(c(=O)cc2[nH]n1-c1ccccc1Cl)CCCN(Cc1ccc(Cl)cc1)C3

Source: ChEMBL document CHEMBL1926564, “Design, synthesis and biological activity of original pyrazolo-pyrido-diazepine, -pyrazine and -oxazine dione derivatives as novel dual Nox4/Nox1 inhibitors” (Bioorg Med Chem, 2011)
